Source: PubChem
TRPC4 agonist: activators of mouse TRPC4 channel, primary screen, Fluo4 calcium, HEK293 TRPC4beta/mu-opioid cells | B-score at 10 µM | 0.49% of 310,000 active | Fluo4 calcium fluorescence; stronger effect = higher value;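 active = B-score above 5 SD of library B-scores, and initial fluorescence ratio not above library mean plus 5 SD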;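 also: positive B-score marks a calcium rise read as TRPC4 activation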
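System – HEK293 cells stably co-expressing mouse TRPC4beta and mu-opioid receptor · Signal – Fluo4 calcium-sensitive dye fluorescence, kinetic, 1 Hz baseline · Benchmarks – buffer (low) and maximal DAMGO (high) · Read-out – B score of integrated fluorescence ratio per well · Incubation – dye loading 45 min room temperature, 110 s kinetic read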
TRPC6 inh: mouse TRPC6 channel inhibitors, primary screen, cell-based, HEK293, membrane potential dye; AID 2553, 2010; 1.1% of 310,000 active; B-score at 10 µM; Short transient receptor potential channel 6 (Mus musculus), Q61143; ACh-evoked depolarization; stronger effect = lower value;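 active = B-score under library mean minus 3 SD, initial fluorescence not abnormally high, positive integrated signal ratio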;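 also: B-score derived from integrated fluorescence ratio over the kinetic read; more negative B-score means stronger inhibition of depolarization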
TRPC4 potent: positive allosteric modulators of TRPC4, primary screen, cell-based, mouse TRPC4beta, HEK293 mu-opioid, Fluo-4 calcium. Short transient receptor potential channel 4 (Mus musculus), Q9QUQ5. B-score at 10 µM. DAMGO EC20, Fluo-4 Ca2+ flux; stronger effect = higher value. 0.42% of 310,000 active. AID 2227, 2009;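 active = B-score of calcium response area above 5 SD of library B-scores, with initial fluorescence ratio within 5 SD of library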;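 also: B-score of integrated fluorescence ratio over time as area under calcium response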
TRPC6 activator: mouse TRPC6 channel activators, primary screen, cell-based, HEK293, membrane potential dye. Short transient receptor potential channel 6 (Mus musculus), Q61143. HEK293-TRPC6 membrane potential dye fluorescence; stronger effect = higher value. B-score at 10 µM. 0.13% of 310,000 active;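 active = B-score of the integrated fluorescence ratio above library mean plus 3 SD, and starting fluorescence ratio within library mean plus 5 SD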;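 also: higher score means more depolarization so channel activation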
TRPC4 block: inhibitors of mouse TRPC4 channel, primary screen, Fluo4 calcium, HEK293 TRPC4beta/mu-opioid cells; DAMGO-evoked Fluo4 calcium flux; stronger effect = lower value; B-score at 10 µM; 0.39% of 300,000 active;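 active = B-score over 3 SD under the library average, no early fluorescence shift, positive overall ratio signal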
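Assay system: HEK293 cells with stable TRPC4beta plus mu-opioid receptor expression. Dosing: single dose. Measured by: Fluo4 Ca2+ flux fluorescence. Also added: DAMGO in two steps, submaximal then maximal. Read-out: B score from integrated Fluo4 fluorescence ratio.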
Kir21 inh: inhibitors of mouse Kir2.1 inward-rectifier potassium channel. 0.85% of 310,000 active. AID 1672, 2009. HEK293-Kir2.1, FluxOR thallium flux fluorescence; stronger effect = lower value. B-score at 10 µM. Inward rectifier potassium channel 2 (Mus musculus), P35561;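 active = fluorescence ratio B-score at or below minus 3 SD of library scores, with starting-brightness B-score within 2 SD, cut at about -4.2 in these data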;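 also: channel flux triggered by added potassium and thallium sulfate stimulus; B-score of peak minus minimum fluorescence over baseline after thallium stimulus; more negative B-score means stronger Kir2.1 block with less thallium influx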
TRPC4 spec 2: mouse TRPC4 off-target activity of TRPC6 inhibitors, second screen. shares compounds with TRPC6 inh. HEK293 TRPC4/MOR, membrane potential dye fluorescence; channel activated by saturating DAMGO dose. inhibition, % at 10 µM. 42% of 920 active. AID 2776;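 active = compounds whose fluorescence signal differed from control wells by over 3 SD, either direction, in both duplicate plates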
TRPC4 spec: mouse TRPC4 modulation by TRPC6 hits, confirmation, selectivity assay for TRPC6 inhibitor project, cell-based, HEK293 TRPC4/mu-opioid, membrane potential dye; AID 2777, 2010; 61% of 920 active; activity change, negative = inhibition, % at 10 µM; membrane potential fluorescence; shares compounds with TRPC6 inh;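 active = rise or fall in signal beyond 3 SD of buffer-only wells in both replicate plates, either sign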;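 also: integrated kinetic ratio of fluorescence range over baseline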
HEK293 MPD ctr 2-1: nonspecific membrane potential effects, parental HEK293, confirmation, counter-screen for TRPC6 inhibitor project, cell-based, second counter screen; shares compounds with TRPC6 inh; parental HEK293 membrane potential dye fluorescence; maximal acetylcholine challenge after compound addition; signal change vs control, % at 10 µM; 31% of 920 active;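 active = membrane potential signal moving either way by over 3 SD of the maximum-effect control, in both duplicate plates, meaning non-specific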
HEK293 MPD ctr-1: membrane potential modulation in parental HEK293, confirmation, counter-screen for TRPC6 inhibitor project, cell-based; shares compounds with TRPC6 inh; parental HEK293 membrane potential dye fluorescence; membrane potential signal change, % at 10 µM; 60% of 920 active; AID 2780, 2010;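 active = membrane potential signal shifting up or down by more than 3 SD of buffer-only wells, on both duplicate plates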
HEK293 MPD ctr-2: parental HEK293 membrane potential modulation, confirmation, counter-screen for TRPC6 modulator project, cell-based. membrane potential signal change, % at 10 µM. AID 488924, 2010. membrane potential dye fluorescence. shares compounds with TRPC6 inh. 51% of 2,400 active;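 active = membrane potential signal moves up or down beyond 5 SD from buffer-only wells, on both duplicate plates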
HEK293 MPD ctr 2-2: parental HEK293 nonspecific activity of TRPC6 modulators, second screen | shares compounds with TRPC6 inh | membrane potential dye fluorescence; after compound, maximal acetylcholine stimulation | inhibition, % at 10 µM | 14% of 2,400 active;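 active = membrane potential signal drops by more than 5 SD from the mean control signal, in both duplicate plates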;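 also: plate controls were acetylcholine ECmax control wells for no effect and buffer only wells for full effect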
TRPC4/MOR mod: TRPC4 modulation by TRPC6 hit compounds, confirmation, selectivity assay for TRPC6 modulator project, cell-based, HEK293 TRPC4/mu-opioid, membrane potential dye, mouse | percent change from control (negative = decrease, positive = increase), % at 10 µM | 69% of 2,400 active | membrane potential fluorescence | shares compounds with TRPC6 inh;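 active = membrane potential signal moved up or down beyond 5 SD of buffer control wells, in both duplicate plates, actives on both sides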;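 also: plate controls were assay buffer wells for no effect and DAMGO maximal-effect wells for full effect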
TRPC4 ctr inh 2: second selectivity test of TRPC6 modulators against mouse TRPC4 | inhibition, % at 10 µM | AID 488928 | shares compounds with TRPC6 inh | 55% of 2,400 active | HEK293 TRPC4/mu-opioid, membrane potential dye fluorescence; stimulated with maximal-effect DAMGO;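 active = drop in membrane potential signal beyond 5 SD of the control wells in both duplicate plates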;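 also: TRPC4 counter screen for TRPC6 hits run under conditions tuned for TRPC6 not TRPC4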
TRPC6 block conf: mouse TRPC6 channel inhibitors, confirmation, HEK293 cells, membrane potential dye, duplicate. shares compounds with TRPC6 inh. ACh-evoked depolarization. inhibition, % at 10 µM. 43% of 3,300 active. AID 488960, 2010;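 active = fluorescence ratio falls more than 5 SD below the full-stimulation control mean, in both duplicate runs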;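 also: integrated fluorescence ratio of peak minus minimum over baseline after agonist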
TRPC6 act conf: mouse TRPC6 channel activators, confirmation, HEK293 cells, membrane potential dye, duplicate. activation, % at 10 µM. 11% of 2,800 active. AID 488961, 2010. HEK293-TRPC6 membrane potential dye fluorescence, FDSS. shares compounds with TRPC6 inh;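 active = ratio signal rise beyond 5 SD above unstimulated control wells' mean, seen in both duplicate runs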;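 also: plate controls were buffer EC0 wells for no effect and acetylcholine ECmax response for full effect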
The depositor's hits bear a star; i = inactive; . = not tested or not shown. Most compounds without a hit are left out; they make up all but 2.9% or so of the library.

SMILES | TRPC4 agonist | TRPC6 inh | TRPC4 potent | TRPC6 activator | TRPC4 block | Kir21 inh | HEK293 MPD ctr-2 | HEK293 MPD ctr 2-2 | TRPC4/MOR mod | TRPC4 ctr inh 2 | TRPC6 block conf | TRPC6 act conf | others
CCOC(=O)c1ccc2c(c1)n(CC)c(C)[n+]2CC | i | i | i | i | i | 2.47 | . | . | . | . | . | .
Cc1ccc2nc3c(cc(C(=O)NCCN4CCOCC4)c(=N)n3CCCN3CCOCC3)c(=O)n2c1 | i | -7.48* | i | i | i | 1.31 | . | . | . | . | 82.6%* | . | TRPC4 spec 2=72.0%*;TRPC4 spec=i;HEK293 MPD ctr 2-1=-173.5%*;HEK293 MPD ctr-1=i
CCCn1c(C)cc(=O)c2cc(NC(=O)c3ccccn3)ccc21 | i | -10.6* | i | i | i | -1.98 | -345.0%* | 125.5%* | -58.0%* | 73.5%* | 86.0%* | i
O=C(Nc1ccccc1)C1CC(=O)N(Cc2ccccc2)C1 (centres undefined) | i | i | i | i | i | -0.34 | . | . | . | . | . | .
Cc1cccn2c(=O)c3cc(C(=O)NCc4cccnc4)c(=N)n(C(C)C)c3nc12 | i | -6.16* | i | i | i | -1.8 | i | i | i | 38.0%* | i | i
COc1ccc(CCn2nc(C)c([N+](=O)[O-])c2C)cc1 | i | -5.17* | i | i | i | -0.3 | i | i | 19.5%* | i | i | .
CCOC(=O)C1CCN(C(c2cc3c(C)ccc(C)c3[nH]c2=O)c2nnnn2C2CCCCC2)CC1 (centres undefined) | i | i | i | i | i | -0.69 | . | . | . | . | . | .
CS(=O)(=O)N1CCN(C(=O)C2c3ccccc3Oc3ccccc32)CC1 | i | -5.7* | i | i | i | -0.57 | i | i | 18.0%* | i | 42.5%* | .
CN(C)CCN(C(=O)c1ccc(Br)s1)c1nc2cc3c(cc2s1)OCCO3 | i | i | i | i | i | 0.95 | . | . | . | . | . | .
COc1ccc(Sc2nc(-c3ccccn3)ncc2OC)cc1 | i | -6.1* | i | i | i | 0.63 | -99.0%* | i | -15.0%* | i | i | i
CCOC(=O)C1(Cc2ccc(OC)cc2)CCN(C(=O)c2csc(C)n2)CC1 | i | i | i | i | i | 1.76 | . | . | . | . | . | .
CN1CCCC(C#CC(O)(c2ccccc2)c2ccccc2)C1 (centres undefined) | i | -8.75* | i | i | i | 0.34 | . | . | . | . | i | i | TRPC4 spec 2=i;TRPC4 spec=i;HEK293 MPD ctr 2-1=i;HEK293 MPD ctr-1=i
N=c1c(C(=O)NCCN2CCOCC2)cc2c(=O)n3ccccc3nc2n1CCCN1CCOCC1 | i | -7.57* | i | i | i | -0.76 | . | . | . | . | 77.0%* | i | TRPC4 spec 2=69.5%*;TRPC4 spec=3.7%*;HEK293 MPD ctr 2-1=-287.5%*;HEK293 MPD ctr-1=5.5%*
CCOC(=O)c1ccc(NC(=O)C23CCC(C)(C(=O)O2)C3(C)C)cc1 (centres undefined) | i | i | i | i | i | 0.86 | . | . | . | . | . | .
Cc1cc(Cl)c(OCCCNCc2ccccc2)c(Br)c1 | i | i | i | 12.1* | i | -11.4 | 302.0%* | i | 67.5%* | i | i | 139.0%*
Cc1cccc(NC2=C(NCCO)C(=O)c3ccccc3C2=O)c1 | i | -10.9* | i | i | i | -0.04 | -251.5%* | i | -49.5%* | 65.5%* | 52.5%* | i
O=C(CCCN1CCOCC1)c1ccc2c(c1)OCCO2 | i | i | i | i | i | 0.76 | . | . | . | . | . | .
NC(=O)C1CCN(Cc2cccc(OCc3ccccc3)c2)CC1 | i | i | i | i | i | -0.37 | . | . | . | . | . | .
CCCCN(CCCC)c1cn[nH]c(=O)c1Cl | i | -6.86* | i | i | i | 1.61 | . | . | . | . | i | . | TRPC4 spec 2=i;TRPC4 spec=20.6%*;HEK293 MPD ctr 2-1=i;HEK293 MPD ctr-1=11.3%*
CCCn1c(-c2ccc(F)cc2)n[nH]c1=S | i | i | i | i | i | 0.46 | . | . | . | . | . | .
CN(C)C/C=C/C(O)(c1ccccc1)c1ccccc1 | i | -7.59* | i | i | i | 0.19 | . | . | . | . | 60.6%* | i | TRPC4 spec 2=i;TRPC4 spec=i;HEK293 MPD ctr 2-1=i;HEK293 MPD ctr-1=1.3%*
CC(=O)c1cccc(NC(=O)CCCCCn2nnc3ccccc3c2=O)c1 | i | i | i | i | i | 0.39 | . | . | . | . | . | .
